Results as given in ChEMBL document CHEMBL1156152, “Targeted delivery of paclitaxel to tumor cells: synthesis and in vitro evaluation” (J Med Chem, 2010).
Active and inactive are the calls of the source. The calls are words filed in the database; no cut-off is given here.

Experiments:
[1] = (§1) Cytotoxicity against paclitaxel-sensitive human KB3-1 cells assessed as decrease in cell viability after 72 hrs by neutral red dye assay; format: functional, cell-based; details: KB 3-1, 72 h
Procedure, shortened: (§2)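 KB-3-1 head and neck cancer cells kept in D-MEM/F12 with 10% FBS, penicillin/streptomycin, 2 mM L-glutamine, 37 °C, 5% CO2. Seeded 20,000 cells/well, adhered 24 h, then given varying concentrations in triplicate for 72 h. Viable cells took up neutral red (50 μg/ml, 30 min); dye dissolved in 0.5 N HCl with 35% ethanol, absorbance 570 nm.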

KB 3-1 = assay: as §1; format: functional, cell-based; procedure, shortened: as §2
KB-V1 = assay: Cytotoxicity against paclitaxel-resistant human KBV1 cells assessed as decrease in cell viability after 72 hrs by neutral red dye assay; format: functional, cell-based
Procedure, shortened: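 KB-V1 cells grown in D-MEM/F12 with 10% FBS, penicillin/streptomycin, 2 mM L-glutamine and vinblastine (1 μg/ml), 37 °C, 5% CO2. Plated at 20,000 cells/well, adhered 24 h, treated with graded concentrations in triplicate for 72 h; neutral red (50 μg/ml, 30 min) uptake, dye extracted in acidic ethanol, read at 570 nm.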

HUVEC [2] = assay: Cytotoxicity against HUVEC assessed as decrease in cell viability after 72 hrs by neutral red dye assay; format: cell-based; details: human
Procedure, shortened: (§3)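 HUVECs cultured overnight with or without TPA (100 nM phorbol ester) to induce tissue factor, then plated 20,000 cells/well, adhered 24 h, and exposed to graded drug concentrations for 72 h in triplicate. Viability read by neutral red uptake (50 μg/ml, 30 min, 37 °C), PBS washes, dye extracted in 0.5 N HCl/35% ethanol, absorbance at 570 nm.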

HUVEC [3] = assay: Cytotoxicity against TPA-treated HUVEC assessed as decrease in cell viability after 72 hrs by neutral red dye assay; format: cell-based; details: human; procedure, shortened: as §3

| Compound | IC50 [1] | Activity (KB 3-1) | Activity (KB-V1) | Activity (HUVEC [2]) | Activity (HUVEC [3]) |
| --- | --- | --- | --- | --- | --- |
| CC(=O)O[C@H]1C(=O)[C@]2(C)[C@@H](OC(=O)CCC(=O)N[C@@H](Cc3ccccc3)C(=O)N[C@@H](Cc3ccccc3)C(=O)N[C@@H](CCCNC(=N)N)C(=O)CCl)C[C@H]3OC[C@@]3(OC(C)=O)[C@H]2[C@H](OC(=O)c2ccccc2)[C@]2(O)C[C@H](OC(=O)[C@H](O)[C@@H](NC(=O)c3ccccc3)c3ccccc3)C(C)=C1C2(C)C | 130 nM | Dose-dependent effect | inactive |  |  |
| CC(=O)O[C@H]1C(=O)[C@@]2(C)[C@H]([C@H](OC(=O)c3ccccc3)[C@]3(O)C[C@H](OC(=O)[C@H](O)[C@@H](NC(=O)c4ccccc4)c4ccccc4)C(C)=C1C3(C)C)[C@]1(OC(C)=O)CO[C@@H]1C[C@@H]2O [PACLITAXEL] | 1.2 nM |  | inactive | Active | Active |
| CC(=O)O[C@H]1C(=O)[C@@]2(C)[C@H]([C@H](OC(=O)c3ccccc3)[C@]3(O)C[C@H](OC(=O)[C@H](OC(=O)CCC(=O)N[C@@H](Cc4ccccc4)C(=O)N[C@@H](Cc4ccccc4)C(=O)N[C@@H](CCCNC(=N)N)C(=O)CCl)[C@@H](NC(=O)c4ccccc4)c4ccccc4)C(C)=C1C3(C)C)[C@]1(OC(C)=O)CO[C@@H]1C[C@@H]2O | 12 nM | Dose-dependent effect | inactive |  | Not Active |
